Activity calls are given as the source filed them. The rule behind the calls is not given here.
Tests used:
[1] = target: T1, Bromodomain-containing protein 4 (Homo sapiens, UniProt O60885); assay: Binding affinity to N-terminal His-tagged BRD4 (BD1) (unknown origin) assessed as change in melting temperature incubated for 4 hrs in presence of increasing concentrations of methionine by SYPRO orange protein staining-based thermal denaturation assay
How it was run: (§1)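 Preformed BRD4(BD1)–compound covalent complex incubated with excess free cysteine or methionine. Reversibility assessed by SYPRO Orange thermal denaturation, monitoring the complex's Tm.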

[2] = target: Transcription initiation factor TFIID subunit 1 (Homo sapiens) (UniProt P21675); assay: Binding affinity to TAF1(2) (unknown origin) assessed as change in melting temperature at 100 uM after 0.5 to 4 hrs by SYPRO orange protein staining-based thermal denaturation assay
How it was run: (§2)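 Thermal shift (PTS) screen of non-BET bromodomains. Each domain at 5 µM incubated with 100 µM covalent or control compound plus 5X SYPRO Orange in 50 mM NaCl/50 mM HEPES pH 7.4 for 30 min or 4 h. Change in Tm recorded, with a search for a high-Tm species.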

[3] = target: T1, Bromodomain-containing protein 4; assay: Binding affinity to N-terminal His-tagged BRD4 (BD1) (unknown origin) assessed as change in melting temperature at 100 uM after 0.5 hrs by SYPRO orange protein staining-based thermal denaturation assay
How it was run: (§3)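 N-terminally His-tagged recombinant BRD4(BD1), 5 µM, incubated with 100 µM compound and 5X SYPRO Orange in 50 mM NaCl/50 mM HEPES pH 7.4 for 30 min or 4 h. Protein thermal shift melt gives ΔTm; more than one transition may be resolved.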

[4] = target: T1, Bromodomain-containing protein 4; assay: Binding affinity to N-terminal His-tagged BRD4 (BD1) (unknown origin) assessed as change in melting temperature incubated for 4 hrs in presence of increasing concentrations of cysteine amino acids by SYPRO orange protein staining-based thermal denaturation assay; how it was run: as §1
[5] = target: T1, Bromodomain-containing protein 4; assay: Inhibition of N-terminal His-tagged BRD4 (BD1/BD2) (unknown origin) using biotinylated tetra-acetylated histone H4 peptide after 30 mins by alpha-screen assay
[6] = target: SWI/SNF-related matrix-associated actin-dependent regulator of chromatin subfamily A member 4 (Homo sapiens) (UniProt P51532); assay: Binding affinity to BRG1 (unknown origin) assessed as change in melting temperature at 100 uM after 0.5 to 4 hrs by SYPRO orange protein staining-based thermal denaturation assay; how it was run: as §2
[7] = target: CREB-binding protein (Homo sapiens) (UniProt Q92793); assay: Binding affinity to CREBBP (unknown origin) assessed as change in melting temperature at 100 uM after 0.5 to 4 hrs by SYPRO orange protein staining-based thermal denaturation assay; how it was run: as §2
CREB-binding protein (Homo sapiens), sequence (Q92793 2-2442 limits assumed): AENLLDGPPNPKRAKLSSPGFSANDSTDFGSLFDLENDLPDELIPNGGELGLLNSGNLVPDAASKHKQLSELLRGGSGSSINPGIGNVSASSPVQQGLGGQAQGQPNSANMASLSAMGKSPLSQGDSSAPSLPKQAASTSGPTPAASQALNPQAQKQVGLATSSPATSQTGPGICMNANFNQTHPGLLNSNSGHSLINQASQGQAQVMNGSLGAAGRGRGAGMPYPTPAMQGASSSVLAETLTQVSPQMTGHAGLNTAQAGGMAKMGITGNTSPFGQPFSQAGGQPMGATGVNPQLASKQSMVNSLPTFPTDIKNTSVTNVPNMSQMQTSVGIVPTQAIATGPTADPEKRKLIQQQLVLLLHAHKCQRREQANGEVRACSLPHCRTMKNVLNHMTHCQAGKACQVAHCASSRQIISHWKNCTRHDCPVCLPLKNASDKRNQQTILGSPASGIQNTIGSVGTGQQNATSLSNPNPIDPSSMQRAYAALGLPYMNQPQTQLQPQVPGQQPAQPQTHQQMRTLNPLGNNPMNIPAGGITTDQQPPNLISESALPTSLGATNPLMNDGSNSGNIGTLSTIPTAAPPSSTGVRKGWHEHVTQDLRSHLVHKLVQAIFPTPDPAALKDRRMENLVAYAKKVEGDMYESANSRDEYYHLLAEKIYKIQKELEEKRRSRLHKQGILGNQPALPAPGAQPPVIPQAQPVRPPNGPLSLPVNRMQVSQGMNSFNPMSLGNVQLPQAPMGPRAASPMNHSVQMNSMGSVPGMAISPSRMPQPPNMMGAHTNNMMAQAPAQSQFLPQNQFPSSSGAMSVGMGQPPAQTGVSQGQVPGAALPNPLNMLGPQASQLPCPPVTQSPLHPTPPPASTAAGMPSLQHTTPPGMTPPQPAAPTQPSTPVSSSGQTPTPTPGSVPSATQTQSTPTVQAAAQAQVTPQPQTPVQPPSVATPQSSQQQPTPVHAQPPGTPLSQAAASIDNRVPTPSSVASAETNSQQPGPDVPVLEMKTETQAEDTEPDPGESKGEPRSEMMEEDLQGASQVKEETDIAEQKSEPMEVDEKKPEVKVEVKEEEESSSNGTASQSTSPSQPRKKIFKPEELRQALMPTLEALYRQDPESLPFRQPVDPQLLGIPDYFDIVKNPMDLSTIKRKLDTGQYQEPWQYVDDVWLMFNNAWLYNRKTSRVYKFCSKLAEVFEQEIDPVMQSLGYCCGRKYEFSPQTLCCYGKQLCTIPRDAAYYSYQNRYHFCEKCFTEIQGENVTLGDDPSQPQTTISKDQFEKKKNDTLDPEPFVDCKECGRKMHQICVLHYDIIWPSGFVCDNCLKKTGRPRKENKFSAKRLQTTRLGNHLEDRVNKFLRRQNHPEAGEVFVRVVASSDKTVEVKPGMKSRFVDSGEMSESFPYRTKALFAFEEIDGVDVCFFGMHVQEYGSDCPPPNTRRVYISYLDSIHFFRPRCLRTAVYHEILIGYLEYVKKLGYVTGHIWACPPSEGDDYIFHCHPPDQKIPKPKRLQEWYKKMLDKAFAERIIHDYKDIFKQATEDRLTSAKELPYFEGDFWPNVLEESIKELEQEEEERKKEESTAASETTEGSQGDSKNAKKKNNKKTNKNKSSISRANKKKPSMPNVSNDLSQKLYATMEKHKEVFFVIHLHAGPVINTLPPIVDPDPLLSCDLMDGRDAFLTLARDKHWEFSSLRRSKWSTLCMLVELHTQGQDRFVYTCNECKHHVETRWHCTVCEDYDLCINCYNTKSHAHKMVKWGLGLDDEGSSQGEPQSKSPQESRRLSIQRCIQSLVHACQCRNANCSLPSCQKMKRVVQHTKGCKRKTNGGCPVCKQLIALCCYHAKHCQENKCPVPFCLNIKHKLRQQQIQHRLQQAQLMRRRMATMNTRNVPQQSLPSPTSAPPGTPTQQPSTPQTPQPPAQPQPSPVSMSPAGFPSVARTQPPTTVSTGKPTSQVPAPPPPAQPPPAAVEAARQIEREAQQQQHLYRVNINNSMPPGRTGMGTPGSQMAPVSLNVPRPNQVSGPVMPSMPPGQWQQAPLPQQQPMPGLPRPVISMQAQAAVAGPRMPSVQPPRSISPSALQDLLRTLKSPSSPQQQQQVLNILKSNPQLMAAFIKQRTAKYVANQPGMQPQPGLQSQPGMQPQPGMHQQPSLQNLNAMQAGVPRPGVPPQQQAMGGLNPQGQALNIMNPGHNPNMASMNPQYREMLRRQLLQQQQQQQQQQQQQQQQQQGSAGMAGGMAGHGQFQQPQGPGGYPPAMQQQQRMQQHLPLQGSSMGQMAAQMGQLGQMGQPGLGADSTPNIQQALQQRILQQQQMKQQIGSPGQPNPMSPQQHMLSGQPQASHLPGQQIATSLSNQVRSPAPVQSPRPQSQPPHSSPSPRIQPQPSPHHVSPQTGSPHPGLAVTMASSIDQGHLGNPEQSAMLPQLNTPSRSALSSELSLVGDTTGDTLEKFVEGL

[8] = target: T1, Bromodomain-containing protein 4; assay: Inhibition of N-terminal His-tagged BRD4 (BD2) (unknown origin) using biotinylated tetra-acetylated histone H4 peptide after 30 mins by alpha-screen assay
[9] = target: PH-interacting protein (Homo sapiens) (UniProt Q8WWQ0); assay: Binding affinity to PHIP (unknown origin) assessed as change in melting temperature at 100 uM after 0.5 to 4 hrs by SYPRO orange protein staining-based thermal denaturation assay; how it was run: as §2
[10] = target: Histone acetyltransferase p300 (Homo sapiens) (UniProt Q09472); assay: Binding affinity to P300 (unknown origin) assessed as change in melting temperature at 100 uM after 0.5 to 4 hrs by SYPRO orange protein staining-based thermal denaturation assay; how it was run: as §2
Histone acetyltransferase p300 (Homo sapiens), sequence (Q09472 whole entry): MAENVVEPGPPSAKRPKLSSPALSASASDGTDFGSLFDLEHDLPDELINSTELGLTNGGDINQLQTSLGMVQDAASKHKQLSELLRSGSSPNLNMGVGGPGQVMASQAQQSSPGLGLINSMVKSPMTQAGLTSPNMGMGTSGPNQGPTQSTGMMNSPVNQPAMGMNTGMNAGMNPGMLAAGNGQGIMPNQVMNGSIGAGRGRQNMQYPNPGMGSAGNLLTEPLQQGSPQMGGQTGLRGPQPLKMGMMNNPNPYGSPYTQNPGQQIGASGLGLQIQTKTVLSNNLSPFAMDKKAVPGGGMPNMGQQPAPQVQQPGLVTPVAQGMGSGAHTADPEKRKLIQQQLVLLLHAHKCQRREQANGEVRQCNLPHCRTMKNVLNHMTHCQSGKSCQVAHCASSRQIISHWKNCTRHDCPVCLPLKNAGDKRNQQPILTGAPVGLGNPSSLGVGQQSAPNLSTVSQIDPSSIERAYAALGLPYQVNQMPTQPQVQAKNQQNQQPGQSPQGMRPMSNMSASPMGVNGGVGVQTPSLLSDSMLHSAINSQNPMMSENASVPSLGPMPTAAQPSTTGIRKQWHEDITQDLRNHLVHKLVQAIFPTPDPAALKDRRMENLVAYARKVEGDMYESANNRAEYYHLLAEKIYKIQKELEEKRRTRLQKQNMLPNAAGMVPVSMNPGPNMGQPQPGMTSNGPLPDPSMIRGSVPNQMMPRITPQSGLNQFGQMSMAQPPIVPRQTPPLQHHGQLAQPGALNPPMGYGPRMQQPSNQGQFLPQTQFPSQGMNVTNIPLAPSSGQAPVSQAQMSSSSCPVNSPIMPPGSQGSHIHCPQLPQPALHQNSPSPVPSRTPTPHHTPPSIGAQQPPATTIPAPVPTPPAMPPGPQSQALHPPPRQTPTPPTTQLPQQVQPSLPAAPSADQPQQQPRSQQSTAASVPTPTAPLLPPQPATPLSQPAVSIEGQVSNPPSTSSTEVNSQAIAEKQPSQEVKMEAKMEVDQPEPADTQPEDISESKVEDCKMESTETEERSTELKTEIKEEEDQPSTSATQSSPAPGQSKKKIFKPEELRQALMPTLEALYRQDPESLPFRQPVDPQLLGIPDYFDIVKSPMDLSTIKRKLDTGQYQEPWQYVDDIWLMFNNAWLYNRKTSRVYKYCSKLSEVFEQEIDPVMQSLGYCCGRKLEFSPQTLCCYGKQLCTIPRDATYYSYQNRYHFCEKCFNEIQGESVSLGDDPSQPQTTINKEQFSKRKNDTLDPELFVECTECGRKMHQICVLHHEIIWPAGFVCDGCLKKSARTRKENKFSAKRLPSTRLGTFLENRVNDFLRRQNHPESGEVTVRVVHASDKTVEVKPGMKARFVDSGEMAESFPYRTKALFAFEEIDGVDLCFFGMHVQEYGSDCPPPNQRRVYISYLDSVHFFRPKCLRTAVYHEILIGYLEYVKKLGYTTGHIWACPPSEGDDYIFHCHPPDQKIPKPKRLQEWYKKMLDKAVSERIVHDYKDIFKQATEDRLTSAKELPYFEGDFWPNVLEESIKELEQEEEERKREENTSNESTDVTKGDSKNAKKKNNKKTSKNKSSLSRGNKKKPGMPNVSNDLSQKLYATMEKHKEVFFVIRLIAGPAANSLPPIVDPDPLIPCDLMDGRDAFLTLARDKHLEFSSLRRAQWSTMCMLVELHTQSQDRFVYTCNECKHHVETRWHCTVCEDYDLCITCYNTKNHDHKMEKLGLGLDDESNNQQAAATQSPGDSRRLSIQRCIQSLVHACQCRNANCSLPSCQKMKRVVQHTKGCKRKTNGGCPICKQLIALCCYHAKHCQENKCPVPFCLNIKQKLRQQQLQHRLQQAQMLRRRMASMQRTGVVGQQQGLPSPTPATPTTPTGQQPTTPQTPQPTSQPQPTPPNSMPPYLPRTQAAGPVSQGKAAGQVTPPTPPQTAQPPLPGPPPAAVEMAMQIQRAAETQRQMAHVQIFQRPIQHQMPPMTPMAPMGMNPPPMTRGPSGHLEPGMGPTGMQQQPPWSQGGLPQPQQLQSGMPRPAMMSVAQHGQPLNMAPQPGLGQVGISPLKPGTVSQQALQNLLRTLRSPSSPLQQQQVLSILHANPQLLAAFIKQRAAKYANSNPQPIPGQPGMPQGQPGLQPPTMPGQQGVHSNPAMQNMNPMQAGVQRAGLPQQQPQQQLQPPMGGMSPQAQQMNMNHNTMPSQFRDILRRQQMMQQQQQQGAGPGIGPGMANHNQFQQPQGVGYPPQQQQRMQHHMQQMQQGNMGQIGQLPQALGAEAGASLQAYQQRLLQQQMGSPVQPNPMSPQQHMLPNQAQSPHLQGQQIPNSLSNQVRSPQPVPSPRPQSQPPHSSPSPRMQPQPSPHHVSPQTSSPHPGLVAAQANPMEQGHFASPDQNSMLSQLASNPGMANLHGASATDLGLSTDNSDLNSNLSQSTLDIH

Peregrin (Homo sapiens) = target: T2, Peregrin (Homo sapiens) (UniProt P55201); assay: Binding affinity to BRPF1 (unknown origin) assessed as change in melting temperature at 100 uM after 0.5 to 4 hrs by SYPRO orange protein staining-based thermal denaturation assay; how it was run: as §2
T2 sequence (whole entry): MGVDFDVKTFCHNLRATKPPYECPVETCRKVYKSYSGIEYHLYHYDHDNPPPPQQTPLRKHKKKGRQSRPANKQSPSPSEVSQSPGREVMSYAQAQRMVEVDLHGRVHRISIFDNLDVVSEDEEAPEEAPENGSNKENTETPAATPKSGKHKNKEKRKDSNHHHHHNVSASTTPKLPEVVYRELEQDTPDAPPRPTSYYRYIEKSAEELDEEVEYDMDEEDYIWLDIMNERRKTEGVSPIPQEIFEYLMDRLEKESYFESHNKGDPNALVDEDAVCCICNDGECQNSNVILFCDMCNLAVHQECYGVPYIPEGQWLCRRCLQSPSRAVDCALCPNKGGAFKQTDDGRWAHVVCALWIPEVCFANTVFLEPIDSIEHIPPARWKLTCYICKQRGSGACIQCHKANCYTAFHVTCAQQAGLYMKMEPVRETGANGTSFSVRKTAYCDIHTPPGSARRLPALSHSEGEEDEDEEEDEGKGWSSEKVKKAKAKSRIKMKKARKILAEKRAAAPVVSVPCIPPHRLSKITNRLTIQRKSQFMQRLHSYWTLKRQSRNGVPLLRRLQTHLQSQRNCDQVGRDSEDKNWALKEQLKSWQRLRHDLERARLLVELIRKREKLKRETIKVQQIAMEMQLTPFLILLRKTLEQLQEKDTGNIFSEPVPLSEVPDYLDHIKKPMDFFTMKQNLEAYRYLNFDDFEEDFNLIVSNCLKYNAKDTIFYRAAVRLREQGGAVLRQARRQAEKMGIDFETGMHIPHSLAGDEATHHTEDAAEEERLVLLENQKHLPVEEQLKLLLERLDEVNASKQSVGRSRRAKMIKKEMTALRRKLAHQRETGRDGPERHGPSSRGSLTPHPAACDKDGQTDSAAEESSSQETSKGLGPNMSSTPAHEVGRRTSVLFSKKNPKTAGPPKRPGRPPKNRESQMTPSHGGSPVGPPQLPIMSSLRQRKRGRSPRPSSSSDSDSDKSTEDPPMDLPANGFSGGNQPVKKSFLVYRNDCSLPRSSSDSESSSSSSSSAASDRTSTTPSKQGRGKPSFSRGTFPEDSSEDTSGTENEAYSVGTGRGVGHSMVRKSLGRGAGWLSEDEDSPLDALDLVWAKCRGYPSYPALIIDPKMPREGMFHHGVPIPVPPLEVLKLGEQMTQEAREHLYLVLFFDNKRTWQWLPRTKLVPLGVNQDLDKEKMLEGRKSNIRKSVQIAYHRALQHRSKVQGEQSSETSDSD

[11] = target: T1, Bromodomain-containing protein 4; assay: Inhibition of N-terminal His-tagged BRD4 (BD1) (unknown origin) using biotinylated tetra-acetylated histone H4 peptide after 30 mins by alpha-screen assay
MV4-11 [12] = assay: Antiproliferative activity against human MV4-11 cells incubated for 24 hrs followed by compound removal and further incubation for 48 hrs by cell-titer 96 aqueous one solution reagent-based assay; assay type: functional
How it was run: (§4)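 Washout format: MV4-11 plated at 25,000 cells/well with two-fold dilutions, triplicate wells. Cells treated 24 h, compound removed and cells washed twice with conditioned media. Growth continued 48 h in compound-free media. Read with CellTiter 96 AQueous One reagent, absorbance 490 nm, expressed as % of DMSO control.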

[13] = target: T1, Bromodomain-containing protein 4; assay: Ratio of IC50 for inhibition of N-terminal His-tagged BRD4 (BD1) (unknown origin) using biotinylated tetra-acetylated histone H4 peptide after 4 hrs by alpha-screen assay to IC50 for inhibition of N-terminal His-tagged BRD4(BD1) (unknown origin) using biotinylated tetra-acetylated histone H4 peptide after 5 mins by alpha-screen assay
How it was run: (§5)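 AlphaScreen: N-terminally His-tagged BRD4(BD1) (20–200 nM) with biotinylated tetra-acetylated H4 peptide (3–75 nM) in 50 mM HEPES, 100 mM NaCl, 0.1% BSA, pH 7.4, under green light. Nickel-chelate acceptor and streptavidin donor beads at 2 µg/mL final, serially diluted compounds added. Luminescence read at 570 nm.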

MV4-11 [14] = assay: Induction of apoptosis in human MV4-11 cells assessed as late apoptotic cells after 72 hrs by FITC annexin V-staining based flow cytometry (reference value: 1.53%); assay type: functional
PBMC = assay: Cytotoxicity against human PBMC assessed as reduction in cell viability after 24 hrs by cell-titer 96 aqueous one solution reagent-based assay
MV4-11 [15] = assay: Induction of apoptosis in human MV4-11 cells assessed as necrotic cells after 72 hrs by FITC annexin V-staining based flow cytometry (reference value: 0.21%); assay type: functional
MV4-11 [16] = assay: Antiproliferative activity against human MV4-11 cells preincubated for 24 hrs by followed by compound washout measured after 48 hrs post compound washout by cell-titer 96 aqueous one solution reagent-based assay; assay type: functional; how it was run: as §4
[17] = target: T1, Bromodomain-containing protein 4; assay: Binding affinity to N-terminal His-tagged BRD4 (BD1) (unknown origin) assessed as change in melting temperature at 100 uM after 4 hrs by SYPRO orange protein staining-based thermal denaturation assay; how it was run: as §3
MV4-11 [18] = assay: Induction of apoptosis in human MV4-11 cells assessed as early apoptotic cells after 72 hrs by FITC annexin V-staining based flow cytometry (reference value: 1.87%); assay type: functional
MV4-11 [19] = assay: Induction of apoptosis in human MV4-11 cells assessed as viable cells after 72 hrs by FITC annexin V-staining based flow cytometry (reference value: 96.4%); assay type: functional
[20] = target: T1, Bromodomain-containing protein 4; assay: Inhibition of N-terminal His-tagged BRD4 (BD1) (unknown origin) using biotinylated tetra-acetylated histone H4 peptide after 1 hr by alpha-screen assay; how it was run: as §5
[21] = target: T1, Bromodomain-containing protein 4; assay: Inhibition of N-terminal His-tagged BRD4 (BD1) (unknown origin) using biotinylated tetra-acetylated histone H4 peptide after 4 hrs by alpha-screen assay; how it was run: as §5
[22] = target: T1, Bromodomain-containing protein 4; assay: Inhibition of N-terminal His-tagged BRD4 (BD1) (unknown origin) using biotinylated tetra-acetylated histone H4 peptide after 5 mins by alpha-screen assay; how it was run: as §5
MV4-11 [23] = assay: Antiproliferative activity against human MV4-11 cells after 48 hrs by cell-titer 96 aqueous one solution reagent-based assay; assay type: functional
How it was run: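 MV4-11 seeded at 25,000–50,000 cells/well with two-fold compound dilutions added at seeding, triplicate wells. DMSO 0.1% final as negative control. Continuous treatment at 37 °C, 5% CO2, measured at 48 h. CellTiter 96 AQueous One reagent for 3 h, then absorbance at 490 nm. % proliferation = (OD sample − OD blank)/OD DMSO × 100. IC50 taken from dose–response.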

[24] = target: T1, Bromodomain-containing protein 4; assay: Irreversible inhibition of BRD4 in human MV4-11 cells assessed as suppression of […] mRNA levels preincubated for 4 hrs followed by compound washout measured after 4 to 24 hrs post washout by RT-PCR analysis; assay type: cell-based
How it was run: (§6)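 MV4-11 cells, 50,000/well, exposed for 4 h at 37 °C, 5% CO2 to compound in IMDM + 10% FBS (0.2% DMSO final; DMSO-only control). Cells washed 3 times with conditioned media and placed in compound-free media, then harvested after washout for mRNA capture. One-step TaqMan real-time PCR with cyclophilin A reference. Results given as % of DMSO control.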

[25] = target: T1, Bromodomain-containing protein 4; assay: Irreversible inhibition of BRD4 in human MV4-11 cells assessed as suppression of MYC mRNA levels preincubated for 4 hrs followed by compound washout measured after 4 to 24 hrs post washout by RT-PCR analysis; assay type: cell-based; how it was run: as §6
[26] = target: T1, Bromodomain-containing protein 4; assay: Irreversible inhibition of BRD4 in human MV4-11 cells assessed as suppression of CCR1 mRNA levels preincubated for 4 hrs followed by compound washout measured after 4 to 24 hrs post washout by RT-PCR analysis; assay type: cell-based; how it was run: as §6
[27] = target: T1, Bromodomain-containing protein 4; assay: Irreversible inhibition of BRD4 in human MV4-11 cells assessed as suppression of IL1RN mRNA levels preincubated for 4 hrs followed by compound washout measured after 4 to 24 hrs post washout by RT-PCR analysis; assay type: cell-based; how it was run: as §6
[28] = target: T1, Bromodomain-containing protein 4; assay: Irreversible inhibition of BRD4 in human MV4-11 cells assessed as suppression of BCL2 mRNA levels preincubated for 4 hrs followed by compound washout measured after 4 to 24 hrs post washout by RT-PCR analysis; assay type: cell-based; how it was run: as §6

SMILES	Activity [2]	IC50 [5]	Activity [6]	Activity [7]	IC50 [8]	Activity [9]	Activity [10]	Activity (Peregrin (Homo sapiens))	IC50 [11]	Activity (MV4-11 [12])	Ratio IC50 [13]	Activity (MV4-11 [14])	Activity [3]	Activity (PBMC)	Activity (MV4-11 [15])	Activity (MV4-11 [16])	Activity [17]	Activity (MV4-11 [18])	Activity (MV4-11 [19])	IC50 [20]	also measured
Cc1noc(C)c1-c1ccc(=O)n(Cc2ccccc2)c1	inactive	0.28 µM	inactive	inactive	0.08 µM	inactive	inactive	inactive	0.23 µM	–	–	–	–	–	–	–	–	–	–	–	Activity [1]: Active; ΔTm [3]: 5 °C; Activity [4]: Active
Cc1noc(C)c1-c1cc(N)c2ncn(Cc3ccc(C4CO4)cc3)c2c1 (stereo not given)	–	0.06 µM	–	–	0.05 µM	–	–	–	0.05 µM	Active	18	19.6%	Active	Non-Toxic	2.05%	Active	Active	65.9%	12.5%	0.075 µM	IC50 [21]: 0.015 µM; IC50 [22]: 0.274 µM
Cc1noc(C)c1-c1cc(N)c2ncn(Cc3ccccc3)c2c1	–	0.05 µM	–	–	0.01 µM	–	–	–	0.02 µM	–	1	24.2%	Active	Non-Toxic	13.3%	–	Active	45%	17.6%	0.008 µM	IC50 [21]: 0.019 µM; IC50 [22]: 0.017 µM
Cc1noc(C)c1-c1ccc(=O)n(Cc2ccc(C3CO3)c(F)c2)c1 (stereo not given)	inactive	–	inactive	inactive	0.13 µM	inactive	inactive	inactive	0.16 µM	Active	–	–	Active	–	–	Active	Active	–	–	–	Activity (MV4-11 [23]): Active; inhibition [24]: Active; inhibition [25]: Active; inhibition [26]: Active; inhibition [27]: Active; inhibition [28]: Active

Source: ChEMBL document CHEMBL4229554, “Design and Characterization of Novel Covalent Bromodomain and Extra-Terminal Domain (BET) Inhibitors Targeting a Methionine” (J Med Chem, 2018)
